Measured values: ChEMBL document CHEMBL1687698, “Discovery of INCB9471, a Potent, Selective, and Orally Bioavailable CCR5 Antagonist with Potent Anti-HIV-1 Activity” (ACS Med Chem Lett, 2010)
Each block holds one compound with its values, some of them ahead of it. Activity calls are given as the source filed them. No cut-off for these calls is given here.

Tests used:
[1] = molecular target: T1, C-C chemokine receptor type 5 (Homo sapiens, UniProt P51681); test: Displacement of [125I]MIP-1beta from CCR5 in IL-10-stimulated human monocytes; type: cell-based
[2] = tested on: Human immunodeficiency virus 1; test: Antiviral activity against HIV-1 ADA infected in PHA-stimulated human PBMC cells assessed as viral p24 core protein level after 7 days by ELISA; type: functional, organism-based; conditions: Human immunodeficiency virus 1, ADA, 168 h
How it was run: (§1)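 Human PBMC activated with PHA, then infected with HIV-1 (ADA or BaL strain). Infectivity was read as viral p24 core protein in the culture supernatants.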

[3] = tested on: Human immunodeficiency virus 1; test: Antiviral activity against HIV-1 BaL infected in PHA-stimulated human PBMC cells assessed as viral p24 core protein level after 7 days by ELISA; type: functional, organism-based; conditions: Human immunodeficiency virus 1, BaL, 168 h; how it was run: as §1
[4] = Half life in human in repeated dosing regimen; type: ADME, organism-based; conditions: in vivo
[5] = molecular target: T1, C-C chemokine receptor type 5; test: Activation of CCR5 in human PBMC cells; type: cell-based
[6] = molecular target: T1, C-C chemokine receptor type 5; test: Antagonist activity at CCR5 assessed as inhibition of intracellular calcium mobilization; type: functional, cell-based
[7] = molecular target: T1, C-C chemokine receptor type 5; test: Antagonist activity at CCR5 assessed as inhibition of ERK phosphorylation; type: functional
[8] = molecular target: T1, C-C chemokine receptor type 5; test: Antagonist activity at CCR5 assessed as inhibition of receptor internalization; type: functional
[9] = tested on: Human immunodeficiency virus 1; test: Antiviral activity against HIV-1 R5 clade A infected in human PBMC cells; type: functional; conditions: Human immunodeficiency virus 1, R5 clade A
[10] = tested on: Human immunodeficiency virus 1; test: Antiviral activity against HIV-1 R5 clade B infected in human PBMC cells; type: functional; conditions: Human immunodeficiency virus 1, R5 clade B
[11] = tested on: Human immunodeficiency virus 1; test: Antiviral activity against HIV-1 R5 clade C infected in human PBMC cells; type: functional; conditions: Human immunodeficiency virus 1, R5 clade C
[12] = tested on: Human immunodeficiency virus 1; test: Antiviral activity against HIV-1 R5 clade D infected in human PBMC cells; type: functional; conditions: Human immunodeficiency virus 1, R5 clade D
[13] = tested on: Human immunodeficiency virus 1; test: Antiviral activity against HIV-1 R5 clade E infected in human PBMC cells; type: functional; conditions: Human immunodeficiency virus 1, R5 clade E
[14] = tested on: Human immunodeficiency virus 1; test: Antiviral activity against HIV-1 R5 clade F infected in human PBMC cells; type: functional; conditions: Human immunodeficiency virus 1, R5 clade F
[15] = tested on: Human immunodeficiency virus 1; test: Antiviral activity against HIV-1 R5 clade G infected in human PBMC cells; type: functional; conditions: Human immunodeficiency virus 1, R5 clade G
[16] = tested on: Human immunodeficiency virus 1; test: Antiviral activity against HIV-1 R5 clade J infected in human PBMC cells; type: functional; conditions: Human immunodeficiency virus 1, R5 clade J
[17] = tested on: Human immunodeficiency virus 1; test: Antiviral activity against HIV-1 X4 infected in PBMC cells; type: functional, organism-based
[18] = molecular target: Voltage-gated inwardly rectifying potassium channel KCNH2 (Homo sapiens, UniProt Q12809); test: Inhibition of human hERG
How it was run: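 hERG potassium current was measured by patch clamp, and IC50 was derived from current inhibition.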

[19] = Protein binding in human serum assessed as fraction unbound; type: ADME, cell-free
[20] = molecular target: Cytochrome P450 3A4 (Homo sapiens, UniProt P08684); test: Inhibition of CYP3A4; type: ADME
[21] = molecular target: Cytochrome P450 2D6 (Homo sapiens, UniProt P10635); test: Inhibition of CYP2D6; type: ADME
[22] = molecular target: T2, Cytochrome P450 1A2 (Homo sapiens, UniProt P05177); test: Inhibition of CYP1A2; type: ADME
T2 sequence (P05177 whole entry): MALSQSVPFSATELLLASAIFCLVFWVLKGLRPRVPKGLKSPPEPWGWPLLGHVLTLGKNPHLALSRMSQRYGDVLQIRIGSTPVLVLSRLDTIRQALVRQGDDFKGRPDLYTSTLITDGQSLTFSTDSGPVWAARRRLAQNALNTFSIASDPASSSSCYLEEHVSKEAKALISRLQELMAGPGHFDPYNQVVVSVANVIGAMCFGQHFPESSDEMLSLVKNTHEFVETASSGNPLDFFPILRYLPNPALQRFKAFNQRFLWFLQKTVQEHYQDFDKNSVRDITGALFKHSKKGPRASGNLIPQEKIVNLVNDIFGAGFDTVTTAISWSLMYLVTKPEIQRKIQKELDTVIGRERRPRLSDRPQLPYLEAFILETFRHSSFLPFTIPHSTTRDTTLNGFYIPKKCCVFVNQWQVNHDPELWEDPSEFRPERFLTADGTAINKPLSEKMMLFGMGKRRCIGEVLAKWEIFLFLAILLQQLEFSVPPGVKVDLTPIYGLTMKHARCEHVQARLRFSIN

[23] = molecular target: Cytochrome P450 2C9 (Homo sapiens, UniProt P11712); test: Inhibition of CYP2C9; type: ADME
[24] = molecular target: Cytochrome P450 2C19 (Homo sapiens, UniProt P33261); test: Inhibition of CYP2C19; type: ADME
[25] = Systemic clearance in rat at 1 mg/kg, iv; type: ADME, organism-based; set-up: dose 1 mg/kg, route intravenous; conditions: in vivo
[26] = tested on: Rattus norvegicus; test: Volume of distribution in rat at 1 mg/kg, iv; type: ADME, organism-based; set-up: dose 1 mg/kg, route intravenous; conditions: in vivo
[27] = Half life in rat at 1 mg/kg, iv; type: ADME, organism-based; set-up: dose 1 mg/kg, route intravenous; conditions: in vivo
[28] = AUC in rat at 1 mg/kg, iv; type: ADME, organism-based; set-up: dose 1 mg/kg, route intravenous; conditions: plasma
[29] = Systemic clearance in dog at 1 mg/kg, iv; type: ADME, organism-based, Canis lupus familiaris; set-up: dose 1 mg/kg, route intravenous; conditions: in vivo
[30] = tested on: Canis familiaris; test: Volume of distribution in dog at 1 mg/kg, iv; type: ADME, organism-based, Canis lupus familiaris; set-up: dose 1 mg/kg, route intravenous; conditions: in vivo
[31] = Half life in dog at 1 mg/kg, iv; type: ADME, organism-based, Canis lupus familiaris; set-up: dose 1 mg/kg, route intravenous; conditions: in vivo
[32] = AUC in dog at 1 mg/kg, iv; type: ADME, organism-based, Canis lupus familiaris; set-up: dose 1 mg/kg, route intravenous; conditions: plasma
[33] = Tmax in rat at 20 mg/kg, po; type: ADME, organism-based; set-up: dose 20 mg/kg, route oral; conditions: in vivo
[34] = Cmax in rat at 20 mg/kg, po; type: ADME, organism-based; set-up: dose 20 mg/kg, route oral; conditions: in vivo
[35] = Plasma concentration in rat at 20 mg/kg, po after 24 hrs; type: ADME, organism-based; set-up: dose 20 mg/kg, route oral
[36] = Half life in rat at 20 mg/kg, po; type: ADME, organism-based; set-up: dose 20 mg/kg, route oral; conditions: in vivo
[37] = AUC in rat at 20 mg/kg, po; type: ADME, organism-based; set-up: dose 20 mg/kg, route oral; conditions: plasma
[38] = Oral bioavailability in rat at 20 mg/kg; type: ADME, organism-based; conditions: in vivo
[39] = Tmax in dog at 20 mg/kg, po; type: ADME, organism-based, Canis lupus familiaris; set-up: dose 20 mg/kg, route oral; conditions: in vivo
[40] = Cmax in dog at 20 mg/kg, po; type: ADME, organism-based, Canis lupus familiaris; set-up: dose 20 mg/kg, route oral; conditions: in vivo
[41] = Half life in dog at 20 mg/kg, po; type: ADME, organism-based, Canis lupus familiaris; set-up: dose 20 mg/kg, route oral; conditions: in vivo
[42] = AUC in dog at 20 mg/kg, po; type: ADME, organism-based, Canis lupus familiaris; set-up: dose 20 mg/kg, route oral; conditions: plasma
[43] = Oral bioavailability in dog at 20 mg/kg; type: ADME, organism-based, Canis lupus familiaris; conditions: in vivo
[44] = Permeability across basolateral to apical side in human Caco2 cells; type: ADME, cell-based; conditions: Caco-2, read-out: permeability
[45] = Induction of Cytochrome P450 up to 30 uM; type: ADME

T1 sequence (P51681 whole entry): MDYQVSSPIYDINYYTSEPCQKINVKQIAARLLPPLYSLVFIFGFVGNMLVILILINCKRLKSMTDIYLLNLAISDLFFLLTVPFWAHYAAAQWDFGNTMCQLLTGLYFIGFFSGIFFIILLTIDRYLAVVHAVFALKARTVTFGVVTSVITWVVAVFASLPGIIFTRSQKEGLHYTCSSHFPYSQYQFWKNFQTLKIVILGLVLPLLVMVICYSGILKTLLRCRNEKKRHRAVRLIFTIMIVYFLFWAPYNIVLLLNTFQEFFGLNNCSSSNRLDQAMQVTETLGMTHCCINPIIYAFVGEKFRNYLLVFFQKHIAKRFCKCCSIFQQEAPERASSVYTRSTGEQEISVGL
Sequence of Voltage-gated inwardly rectifying potassium channel KCNH2 (Q12809 whole entry): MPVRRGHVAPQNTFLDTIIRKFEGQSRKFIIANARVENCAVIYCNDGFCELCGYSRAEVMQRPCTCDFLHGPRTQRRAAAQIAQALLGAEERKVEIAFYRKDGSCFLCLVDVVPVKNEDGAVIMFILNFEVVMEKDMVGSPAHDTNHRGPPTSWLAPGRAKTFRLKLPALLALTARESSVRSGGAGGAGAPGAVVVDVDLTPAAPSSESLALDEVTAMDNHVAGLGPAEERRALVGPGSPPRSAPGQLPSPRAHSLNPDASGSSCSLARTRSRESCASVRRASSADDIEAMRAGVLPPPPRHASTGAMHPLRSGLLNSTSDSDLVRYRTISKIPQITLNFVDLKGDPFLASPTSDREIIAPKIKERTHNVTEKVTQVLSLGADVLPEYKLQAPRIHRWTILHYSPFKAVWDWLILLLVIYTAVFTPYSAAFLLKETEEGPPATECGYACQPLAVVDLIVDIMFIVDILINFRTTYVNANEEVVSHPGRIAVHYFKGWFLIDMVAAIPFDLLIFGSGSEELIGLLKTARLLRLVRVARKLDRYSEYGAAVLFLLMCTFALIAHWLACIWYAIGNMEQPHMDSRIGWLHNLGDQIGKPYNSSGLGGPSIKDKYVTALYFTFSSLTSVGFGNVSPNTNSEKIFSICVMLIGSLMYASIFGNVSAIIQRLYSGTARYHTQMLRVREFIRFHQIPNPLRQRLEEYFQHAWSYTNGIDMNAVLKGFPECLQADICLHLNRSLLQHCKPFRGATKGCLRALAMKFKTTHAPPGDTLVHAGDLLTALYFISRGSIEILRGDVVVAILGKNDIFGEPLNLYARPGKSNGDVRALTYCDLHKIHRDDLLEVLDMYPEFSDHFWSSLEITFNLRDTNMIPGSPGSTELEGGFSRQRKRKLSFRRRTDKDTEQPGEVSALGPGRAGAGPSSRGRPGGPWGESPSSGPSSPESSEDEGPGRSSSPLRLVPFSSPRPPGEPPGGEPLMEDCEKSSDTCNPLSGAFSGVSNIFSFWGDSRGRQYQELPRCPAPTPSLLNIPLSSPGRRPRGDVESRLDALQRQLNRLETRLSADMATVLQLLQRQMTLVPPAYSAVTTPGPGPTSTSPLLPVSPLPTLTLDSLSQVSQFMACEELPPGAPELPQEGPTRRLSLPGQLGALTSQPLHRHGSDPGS
Sequence of Cytochrome P450 3A4 (P08684 whole entry): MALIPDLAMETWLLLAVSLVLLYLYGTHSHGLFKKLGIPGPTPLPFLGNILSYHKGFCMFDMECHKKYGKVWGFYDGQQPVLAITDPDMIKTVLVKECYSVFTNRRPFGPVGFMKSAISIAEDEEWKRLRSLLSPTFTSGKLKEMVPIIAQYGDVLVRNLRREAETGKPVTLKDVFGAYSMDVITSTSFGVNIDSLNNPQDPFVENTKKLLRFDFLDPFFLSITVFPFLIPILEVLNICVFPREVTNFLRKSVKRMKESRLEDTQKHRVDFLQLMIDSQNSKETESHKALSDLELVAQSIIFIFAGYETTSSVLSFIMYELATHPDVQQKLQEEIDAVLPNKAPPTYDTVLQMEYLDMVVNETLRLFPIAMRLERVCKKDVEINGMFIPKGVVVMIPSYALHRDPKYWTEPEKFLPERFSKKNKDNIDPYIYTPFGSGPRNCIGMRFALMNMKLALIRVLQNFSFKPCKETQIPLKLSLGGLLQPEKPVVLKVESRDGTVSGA
Sequence of Cytochrome P450 2C9 (P11712 whole entry): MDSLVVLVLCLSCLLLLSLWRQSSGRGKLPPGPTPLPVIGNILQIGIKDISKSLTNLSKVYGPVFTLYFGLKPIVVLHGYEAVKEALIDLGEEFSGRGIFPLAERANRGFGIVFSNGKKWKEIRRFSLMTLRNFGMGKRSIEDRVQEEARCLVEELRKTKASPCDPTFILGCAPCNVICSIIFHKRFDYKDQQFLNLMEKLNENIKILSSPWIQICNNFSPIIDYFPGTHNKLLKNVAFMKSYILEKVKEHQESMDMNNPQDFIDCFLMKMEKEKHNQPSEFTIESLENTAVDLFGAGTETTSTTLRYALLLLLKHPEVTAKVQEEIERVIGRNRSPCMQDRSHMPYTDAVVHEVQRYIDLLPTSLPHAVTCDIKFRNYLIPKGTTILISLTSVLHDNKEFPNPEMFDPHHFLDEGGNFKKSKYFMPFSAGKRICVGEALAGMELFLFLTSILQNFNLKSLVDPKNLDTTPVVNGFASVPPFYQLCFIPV
Sequence of Cytochrome P450 2C19 (P33261 whole entry): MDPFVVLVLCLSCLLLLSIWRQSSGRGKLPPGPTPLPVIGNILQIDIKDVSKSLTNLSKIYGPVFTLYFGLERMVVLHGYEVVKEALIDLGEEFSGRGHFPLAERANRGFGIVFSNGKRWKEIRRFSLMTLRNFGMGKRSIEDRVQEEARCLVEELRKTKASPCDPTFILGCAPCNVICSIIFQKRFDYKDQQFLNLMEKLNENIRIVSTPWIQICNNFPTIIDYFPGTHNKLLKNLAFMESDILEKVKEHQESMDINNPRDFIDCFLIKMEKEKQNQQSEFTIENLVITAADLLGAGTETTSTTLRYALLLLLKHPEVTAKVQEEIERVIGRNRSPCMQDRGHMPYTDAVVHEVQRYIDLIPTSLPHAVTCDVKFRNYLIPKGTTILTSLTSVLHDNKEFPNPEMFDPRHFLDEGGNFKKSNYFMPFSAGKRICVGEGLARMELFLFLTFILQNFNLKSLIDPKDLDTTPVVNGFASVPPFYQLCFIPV
Sequence of Cytochrome P450 2D6 (P10635 whole entry): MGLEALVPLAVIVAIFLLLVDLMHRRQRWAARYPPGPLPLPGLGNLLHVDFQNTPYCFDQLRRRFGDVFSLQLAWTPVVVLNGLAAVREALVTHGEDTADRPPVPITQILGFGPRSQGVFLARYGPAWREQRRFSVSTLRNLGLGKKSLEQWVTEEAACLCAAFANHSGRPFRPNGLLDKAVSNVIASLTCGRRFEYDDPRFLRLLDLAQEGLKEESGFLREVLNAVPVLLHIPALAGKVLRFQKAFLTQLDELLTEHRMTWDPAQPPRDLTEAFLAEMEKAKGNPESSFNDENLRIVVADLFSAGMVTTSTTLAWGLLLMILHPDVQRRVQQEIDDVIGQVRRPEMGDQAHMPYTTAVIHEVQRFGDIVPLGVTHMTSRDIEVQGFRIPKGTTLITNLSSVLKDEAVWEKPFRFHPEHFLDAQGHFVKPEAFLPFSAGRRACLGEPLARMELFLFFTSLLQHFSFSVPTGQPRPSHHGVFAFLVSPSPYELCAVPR

Compound: Cc1ncnc(C)c1C(=O)N1CCC(C)(N2CCN(C3CCc4cc(Br)ccc43)[C@@H](C)C2)CC1 (mixture of isomers)
IC50 [1]: 190 nM

Compound: Cc1ncnc(C)c1C(=O)N1CCC(C)(N2CCN([C@@H]3c4ccc(C(F)(F)F)cc4C[C@H]3O)[C@@H](C)C2)CC1
IC50 [1]: 211 nM

Compound: COC[C@@H](c1ccc(C(F)(F)F)cc1)N1CCN(C2(C)CCN(C(=O)c3c(C)ncnc3C)CC2)C[C@@H]1C [VICRIVIROC]
half-life [4]: 28 h | IC50 [2]: 0.56 nM | IC50 [3]: 0.23 nM

Compound: Cc1ncnc(C)c1C(=O)N1CCC(C)(N2CCN(C3CCc4cc(C(F)(F)F)ccc43)[C@@H](C)C2)CC1 (single isomer, unassigned)
IC50 [1]: 5 nM | IC50 [3]: 19 nM

Compound: Cc1ncnc(C)c1C(=O)N1CCC(C)(N2CCN(C3CCc4cc(Br)ccc43)[C@@H](C)C2)CC1 (single isomer, unassigned; diastereomer 1)
IC50 [1]: 3.9 nM | IC50 [3]: 334 nM

Further lines, with some results ahead:

IC50 [1]: 4.6 nM | IC50 [2]: 12 nM | IC50 [3]: 11 nM
Compound: CO[C@@H]1Cc2cc(C(F)(F)F)ccc2[C@H]1N1CCN(C2(C)CCN(C(=O)c3c(C)ncnc3C)CC2)C[C@@H]1C

IC50 [1]: > 1000 nM
Compound: Cc1ncnc(C)c1C(=O)N1CCC(C)(N2CCN([C@H]3c4ccc(C(F)(F)F)cc4C[C@@H]3O)[C@@H](C)C2)CC1

Kd [5]: 3.1 nM | IC50 [6]: 16 nM | IC50 [7]: 3 nM | IC50 [8]: 1.5 nM | IC90 [9]: 9 nM | IC90 [10]: 9 nM | IC90 [11]: 9 nM | IC90 [12]: 9 nM | IC90 [13]: 9 nM | IC90 [14]: 9 nM | IC90 [15]: 9 nM | IC90 [16]: 9 nM | fraction unbound [19]: 0.16 | IC50 [20]: > 25000 nM | IC50 [21]: > 25000 nM | IC50 [22]: > 25000 nM | IC50 [23]: > 25000 nM | IC50 [24]: > 25000 nM | clearance [25]: 10.3 mL/min/kg | Vd [26]: 4.1 L/kg | half-life [27]: 6 h | AUC [28]: 2.9 µM·h | clearance [29]: 3.33 mL/min/kg | Vd [30]: 3.8 L/kg | half-life [31]: 11 h | AUC [32]: 7.85 µM·h | Tmax [33]: 3 h | Cmax [34]: 4.07 µM | concentration at 24 h [35]: 1.09 µM | half-life [36]: 12 h | AUC [37]: 55.2 µM·h | bioavailability [38]: 100% | Tmax [39]: 0.5 h | Cmax [40]: 14 µM | half-life [41]: 17 h | AUC [42]: 150 µM·h | bioavailability [43]: 95% | Papp B→A [44]: 16.5 ×10⁻⁶ cm/s | Activity [45]: Not Active | half-life [4]: 58 h | IC50 [1]: 6.5 nM | IC50 [2]: 0.36 nM | IC50 [3]: 0.16 nM
Compound: CCO[C@@H]1Cc2cc(C(F)(F)F)ccc2[C@H]1N1CCN(C2(C)CCN(C(=O)c3c(C)ncnc3C)CC2)C[C@@H]1C [INCB-9471]
Activity [17]: inactive | IC50 [18]: 4500 nM

IC50 [1]: > 1000 nM
Compound: CCO[C@H]1Cc2cc(C(F)(F)F)ccc2[C@@H]1N1CCN(C2(C)CCN(C(=O)c3c(C)ncnc3C)CC2)C[C@@H]1C

IC50 [1]: > 1000 nM
Compound: CO[C@H]1Cc2cc(C(F)(F)F)ccc2[C@@H]1N1CCN(C2(C)CCN(C(=O)c3c(C)ncnc3C)CC2)C[C@@H]1C
